Positions of bridges follow the written chain, without caps; N, C: chain ends. Residues, ends and D or L forms follow the SMILES beside them. No end group written: not given here.
What was measured:
aldolase (PT1) [1] = target: T1, aldolase (PT1) (Oryctolagus cuniculus, UniProt P00883); assay: Surface plasmon resonance; type: binding, rabbit; conditions: PT1 (tetrameric), 600 pM vs 326 nM
T1 sequence (P00883 1-364): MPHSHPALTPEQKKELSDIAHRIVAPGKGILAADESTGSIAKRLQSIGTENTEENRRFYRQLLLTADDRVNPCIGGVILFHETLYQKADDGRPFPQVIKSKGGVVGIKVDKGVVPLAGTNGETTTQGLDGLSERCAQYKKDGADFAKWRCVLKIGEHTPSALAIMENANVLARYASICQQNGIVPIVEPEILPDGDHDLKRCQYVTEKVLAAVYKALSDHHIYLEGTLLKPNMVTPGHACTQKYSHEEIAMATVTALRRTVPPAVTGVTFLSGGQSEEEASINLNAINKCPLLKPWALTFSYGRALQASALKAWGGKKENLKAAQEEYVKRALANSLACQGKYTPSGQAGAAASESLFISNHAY
Summary of the method: (§1)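 Targets were amine-coupled with EDC/NHS, then ethanolamine pH 8.5. PT1 was coupled at 200 µg/mL and PT5 at 30 µg/mL, both in 10 mM NaAc pH 5.2. PT3 was coupled at 10 µg/mL in 10 mM NaAc pH 4.5. Two-fold dilutions of chemically synthesised peptide were run in PBS pH 7.4 with 0.005% Tween-20 and 2% DMSO, at 25 °C and 30 µL/min. KD, kon and koff were recorded.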

aldolase (PT1) [2] = target: T1, aldolase (PT1); assay: Yeast surface display titration; type: binding, rabbit
streptavidin (PT2) = streptavidin (PT2) (Streptomyces avidinii, UniProt P22629); assay: Yeast surface display titration; type: binding
α-chymotrypsin (PT5) = α-chymotrypsin (PT5) (Bos taurus, UniProt P00766); assay: Yeast surface display titration; type: binding, bovine
[3] = target: bovine α-chymotrypsin (PT5) (Bos taurus, UniProt P00766); assay: Residual enzyme activity, chromogenic substrate; type: biochemical
strep-tactin (PH2.1) = assay: Yeast surface display titration, specificity; type: binding; conditions: from KDapp values
carbonic anhydrase (PT4) = carbonic anhydrase (PT4) (Bos taurus, UniProt P00921); assay: Yeast surface display titration; type: binding, bovine; conditions: ratio of KDapp values
α-chymotrypsin = conditions: natural inhibitor, Fig. 9d; cited from earlier work
[4] = target: carbapenemase GES-5 (PT3) (Klebsiella pneumoniae, UniProt Q09HD0); assay: Surface plasmon resonance; type: binding; conditions: soluble chemically synthesised isomers of MP3.2
Summary of the method: as §1

streptavidin (PT2), sequence (P22629 37-163 limits assumed): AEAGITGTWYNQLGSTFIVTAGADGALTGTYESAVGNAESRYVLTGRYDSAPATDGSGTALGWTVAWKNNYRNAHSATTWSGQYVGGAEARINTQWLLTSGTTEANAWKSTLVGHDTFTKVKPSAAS
carbonic anhydrase (PT4), sequence (P00921 whole entry): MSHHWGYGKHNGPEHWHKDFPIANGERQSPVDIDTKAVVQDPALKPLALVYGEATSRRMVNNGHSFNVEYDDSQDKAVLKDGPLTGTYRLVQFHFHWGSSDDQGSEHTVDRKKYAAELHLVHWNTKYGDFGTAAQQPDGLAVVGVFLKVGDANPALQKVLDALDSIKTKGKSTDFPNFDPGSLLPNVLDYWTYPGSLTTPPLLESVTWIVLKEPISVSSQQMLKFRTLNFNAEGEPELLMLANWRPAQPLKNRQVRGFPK
carbapenemase GES-5 (PT3), sequence (Q09HD0 19-287): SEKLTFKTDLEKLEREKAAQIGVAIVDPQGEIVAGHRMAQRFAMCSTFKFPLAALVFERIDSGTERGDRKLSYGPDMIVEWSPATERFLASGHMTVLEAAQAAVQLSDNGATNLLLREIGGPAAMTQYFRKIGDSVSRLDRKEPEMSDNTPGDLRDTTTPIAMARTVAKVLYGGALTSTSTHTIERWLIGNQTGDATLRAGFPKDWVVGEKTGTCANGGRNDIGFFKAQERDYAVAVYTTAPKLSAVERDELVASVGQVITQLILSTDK

Compound: CC(C)C[C@@H]1NC(=O)[C@H](C(C)C)NC(=O)[C@H](CCC(=O)O)NC(=O)[C@@H](NC(=O)[C@H](C)N)CSSC[C@@H](C(=O)N[C@@H](CO)C(=O)NCC(N)=O)NC(=O)CNC(=O)[C@H]([C@@H](C)O)NC(=O)[C@H](Cc2c[nH]c3ccccc23)NC(=O)[C@H](CC(=O)O)NC(=O)[C@H](Cc2ccc(O)cc2)NC(=O)[C@H](CO)NC1=O [MP1.1] (H-ACEVLSYDWTGCSG-NH2; disulfide 2-12)
- discrepancy between KD by yeast surface titration and by SPR (aldolase (PT1) [1]): ~ 500 fold
- Kd (aldolase (PT1) [2]): 0.6 nM

Compound: CC[C@H](C)[C@@H]1NC(=O)[C@H](C(C)C)NC(=O)[C@H](Cc2ccc(O)cc2)NC(=O)[C@H](Cc2ccccc2)NC(=O)[C@H](CCC(N)=O)NC(=O)[C@@H]2CCCN2C(=O)[C@H](Cc2c[nH]cn2)NC(=O)[C@H](Cc2ccc(O)cc2)NC(=O)[C@H](Cc2c[nH]cn2)NC(=O)[C@@H](NC(=O)[C@H](C)N)CSSC[C@@H](C(=O)N[C@@H](CO)C(=O)NCC(N)=O)NC1=O [MP2.2] (H-ACHYHPQFYVICSG-NH2; disulfide 2-12)
- tighter binding to PT2 than MP2.5 (streptavidin (PT2); ratio of KDapp values): 3 fold

Compound: CC[C@H](C)[C@@H]1NC(=O)[C@H](Cc2c[nH]c3ccccc23)NC(=O)[C@H]([C@@H](C)O)NC(=O)[C@H](Cc2c[nH]c3ccccc23)NC(=O)[C@H](CC(=O)O)NC(=O)[C@H](CCCNC(=N)N)NC(=O)[C@@H](NC(=O)[C@H](C)N)CSSC[C@@H](C(=O)N[C@@H](CO)C(=O)NCC(N)=O)NC(=O)[C@H](CCC(N)=O)NC1=O [MP5.1] (H-ACRDWTWIQCSG-NH2; disulfide 2-10)
- higher binding affinity to PT5 than MP5.2 (α-chymotrypsin (PT5); ratio of KDapp values): 2 fold
- tighter binding to PT5 than MP5.5 (α-chymotrypsin (PT5); ratio of KDapp values): 5 fold

Compound: CC[C@H](C)[C@@H]1NC(=O)[C@H]([C@@H](C)O)NC(=O)CNC(=O)[C@H](CCCNC(=N)N)NC(=O)[C@H](CC(C)C)NC(=O)[C@@H]2CSSC[C@@H](C(=O)N[C@@H](CO)C(=O)NCC(N)=O)NC(=O)[C@H](CSSC[C@H](NC(=O)[C@H](C)N)C(=O)N[C@@H](C)C(=O)N[C@@H](Cc3c[nH]c4ccccc34)C(=O)N2)NC1=O [MP5.4.1] (H-ACAWCLRGTICCSG-NH2; disulfide 2-11, 5-12)
- Ki [3]: 50.8 nM

Compound: CC[C@H](C)[C@H](NC(=O)[C@@H](NC(=O)CNC(=O)[C@H](CCCNC(=N)N)NC(=O)[C@H](CC(C)C)NC(=O)[C@@H]1CSSC[C@H](NC(=O)[C@H](C)N)C(=O)N[C@@H](C)C(=O)N[C@@H](Cc2c[nH]c3ccccc23)C(=O)N1)[C@@H](C)O)C(=O)N[C@H]1CSSC[C@@H](C(=O)N[C@@H](CO)C(=O)NCC(N)=O)NC1=O [MP5.4.2] (H-ACAWCLRGTICCSG-NH2; disulfide 2-5, 11-12)
- Ki [3]: 11.3 nM

Compound: ACAWCLRGTICCSG (also: bicyclic or more (positions not given here)) [MP5.4]
- tighter binding to PT5 than MP5.5 (α-chymotrypsin (PT5); ratio of KDapp values): 46 fold
- Kd (α-chymotrypsin (PT5); read-out: KDapp, yeast-displayed peptide vs soluble PT5, text value): 0.2 nM

Compound: ACCYRIYCPCSG (also: bicyclic or more (positions not given here)) [MP5.3]
- tighter binding to PT5 than MP5.5 (α-chymotrypsin (PT5); ratio of KDapp values): 3 fold

Compound: ACHYHPQFYMRCSG (disulfide 2-12 (inferred)) [MP2.6]
- tighter binding to PT2 than MP2.4 (streptavidin (PT2); ratio of KDapp values): 6 fold
- Kd (streptavidin (PT2); read-out: KDapp, yeast-displayed peptide vs soluble PT2, text value): 0.2 to 0.3 nM

Compound: ACIMVHYDRVECSG (disulfide 2-12 (inferred)) [MP2.3]
- tighter binding to PH2.1 than to PT2 (strep-tactin (PH2.1)): ~2 fold

Compound: ACLVGPYYMLDCSG (disulfide 2-12 (inferred)) [MP4.1]
- higher binding affinity for PT4 than MP4.4 (carbonic anhydrase (PT4)): 16 fold
- tighter binding to PT4 than MP4.2 (carbonic anhydrase (PT4)): 4 fold
- tighter binding to PT4 than MP4.3 (carbonic anhydrase (PT4)): 9 fold

Compound: ACSMCHPQGDFCYWACSG (also: bicyclic or more (positions not given here)) [MP2.1]
- tighter binding to PH2.1 than to PT2 (strep-tactin (PH2.1)): ~ 10 fold

Compound: H-TVLRGCWTFSFPPKPCI-NH2 [HECI, reference compound]
- Ki (α-chymotrypsin): 3900 nM

Compound: MP3.2.1: chemically synthesised ‘two rings’ isomer of MP3.2 (ACRYICLSFRHCGWFCSG-NH2; disulfide 2-12, 6-16; N-terminus assumed; SMILES CC[C@H](C)[C@@H]1NC(=O)[C@H](Cc2ccc(O)cc2)NC(=O)[C@H](CCCNC(=N)N)NC(=O)[C@@H](NC(=O)[C@H](C)N)CSSC[C@@H]2NC(=O)[C@H](Cc3c[nH]cn3)NC(=O)[C@H](CCCNC(=N)N)NC(=O)[C@H](Cc3ccccc3)NC(=O)[C@H](CO)NC(=O)[C@H](CC(C)C)NC(=O)[C@H](CSSC[C@@H](C(=O)N[C@@H](CO)C(=O)NCC(N)=O)NC(=O)[C@H](Cc3ccccc3)NC(=O)[C@H](Cc3c[nH]c4ccccc34)NC(=O)CNC2=O)NC1=O)
- interaction with immobilised PT3 (SPR), in words [4]: no or very weak interactions

Compound: MP3.2.2: chemically synthesised ‘two rings’ isomer of MP3.2 (ACRYICLSFRHCGWFCSG-NH2; disulfide 12-16, 2-6; N-terminus assumed; SMILES CC[C@H](C)[C@@H]1NC(=O)[C@H](Cc2ccc(O)cc2)NC(=O)[C@H](CCCNC(=N)N)NC(=O)[C@@H](NC(=O)[C@H](C)N)CSSC[C@@H](C(=O)N[C@@H](CC(C)C)C(=O)N[C@@H](CO)C(=O)N[C@@H](Cc2ccccc2)C(=O)N[C@@H](CCCNC(=N)N)C(=O)N[C@@H](Cc2c[nH]cn2)C(=O)N[C@H]2CSSC[C@@H](C(=O)N[C@@H](CO)C(=O)NCC(N)=O)NC(=O)[C@H](Cc3ccccc3)NC(=O)[C@H](Cc3c[nH]c4ccccc34)NC(=O)CNC2=O)NC1=O)
- interaction with immobilised PT3 (SPR), in words [4]: no or very weak interactions
